test system: Mus musculus; assay: Increase in catalase activity per milligram of tissue in mouse Ehrlich ascites carcinoma cells implanted in Swiss albino mouse treated after 7 days post-tumor implantation at 1.25 mM/kg, sc for 5 days; format: functional; details: not given; call rule not given here
Procedure, shortened: (§1)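 Livers from tumour-bearing mice were excised and rinsed in ice-cold saline, then in cold 0.15 mol/L Tris–HCl pH 7.4. They were blotted dry, weighed and homogenised at 10% w/v. Lipid peroxidation was expressed as nmol MDA/g tissue, catalase as kU/mg tissue and SOD as U/g tissue.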

Question: Which Activity does the source give for `O=C1CCC(N2C(=O)c3ccccc3C2=O)C(=O)N1CSC(=S)N1CCCCC1` (centres undefined) here?
Answer: The Activity was 7.2 kU.

Question: Which Activity does the source give for `O=C1CCC(N2C(=O)c3ccccc3C2=O)C(=O)N1` (racemic) [THALIDOMIDE] here?
Answer: Its Activity is 5.8 kU.

test system: Ehrlich; assay: Induction of apoptosis in mouse Ehrlich ascites carcinoma cells implanted in Swiss albino mouse assessed as increase in Fas-L expression treated after 7 days post-tumor implantation at 1.25 mM/kg, sc for 5 days by immunohistochemical analysis; format: functional; details: not given
Procedure, shortened: (§2)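 Solid tumours from EAC-bearing female Swiss albino mice; formalin-fixed, paraffin-embedded 5 µm sections. Microwave antigen retrieval (20 min, 10 mmol citrate, pH 6.0) after peroxidase block; primary antibody overnight at room temperature, labelled streptavidin–biotin HRP detection, DAB chromogen, Mayer's hematoxylin counterstain. Immunoreactivity scored blind by light microscopy as intensity, % positive cells and H score.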

Question: For `O=C1CCC(N2C(=O)c3ccccc3C2=O)C(=O)N1CSC(=S)N1CCCCC1` (centres undefined), which Activity is on record?
Answer: The Activity was 120%.

Question: `O=C1CCC(N2C(=O)c3ccccc3C2=O)C(=O)N1` (racemic) [THALIDOMIDE] was tested. Which Activity did it give?
Answer: The Activity was 66%.

test system: Ehrlich; assay: Cytotoxicity against mouse Ehrlich ascites carcinoma cells assessed as viable cells at 30 uL after 24 hrs by trypan blue exclusion assay; format: functional; details: not given
Procedure, shortened: (§3)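 EAC cells maintained by i.p. passage in female Swiss albino mice. Cells aspirated from peritoneum, washed in HBSS and centrifuged at 1500 rpm for 15 min; 0.2 mL of diluted suspension plated. Compounds from 10 mmol stock in DMSO/H₂O (0.7:0.3) were added in triplicate and incubated 24 h at 37 °C, 5% CO₂. Viability by trypan blue exclusion; cytotoxicity calculated against control EAC cells.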

Question: Which Activity does the source give for `O=C1CCC(N2C(=O)c3ccccc3C2=O)C(=O)N1CSC(=S)NCc1ccccc1` (centres undefined) here?
Answer: Its Activity is 61.3%.

Question: `CCCNC(=S)SCN1C(=O)CCC(N2C(=O)c3ccccc3C2=O)C1=O` (centres undefined) was tested. Which Activity did it give?
Answer: Its Activity is 88.6%.

Question: Which Activity does the source give for `O=C1CCC(N2C(=O)c3ccccc3C2=O)C(=O)N1CSC(=S)N1CCCCC1` (centres undefined) here?
Answer: The Activity was 95.3%.

Question: Which Activity does the source give for `O=C1CCC(N2C(=O)c3ccccc3C2=O)C(=O)N1` (racemic) [THALIDOMIDE] here?
Answer: Its Activity is 56.4%.

test system: Mus musculus; assay: Decrease in lipid peroxidation in mouse Ehrlich ascites carcinoma cells implanted in Swiss albino mouse assessed as malondialdehyde per gram of tissue treated after 7 days post-tumor implantation at 1.25 mM/kg, sc for 5 days; format: functional; details: not given; procedure, shortened: as §1

Question: Which Activity does the source give for `O=C1CCC(N2C(=O)c3ccccc3C2=O)C(=O)N1CSC(=S)N1CCCCC1` (centres undefined) here?
Answer: Its Activity is 276.2 nmol.

Question: `O=C1CCC(N2C(=O)c3ccccc3C2=O)C(=O)N1` (racemic) [THALIDOMIDE] was tested. Which Activity did it give?
Answer: Its Activity is 330.2 nmol.

test system: Mus musculus; assay: Toxicity in Swiss albino mouse bearing mouse Ehrlich ascites carcinoma cells assessed as focal degeneration of hepatocytes treated after 7 days post-tumor implantation at 1.25 mM/kg, sc for 5 days by histopathological analysis; format: organism-based; details: in vivo
Procedure, shortened: (§4)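 Liver specimens from the treated tumour-bearing mice were paraffin-embedded and cut as 5 µm sections. Sections were H&E-stained and graded for severity of hepatocyte degeneration and necrosis, with 0 meaning no degeneration or necrosis.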

Question: For `O=C1CCC(N2C(=O)c3ccccc3C2=O)C(=O)N1CSC(=S)N1CCCCC1` (centres undefined), which Activity is on record?
Answer: Its Activity is “Active”.

Question: Which Activity does the source give for `O=C1CCC(N2C(=O)c3ccccc3C2=O)C(=O)N1` (racemic) [THALIDOMIDE] here?
Answer: Its Activity is “Active”.

test system: Mus musculus; assay: Toxicity in Swiss albino mouse bearing mouse Ehrlich ascites carcinoma cells assessed as focal necrosis of hepatocytes treated after 7 days post-tumor implantation at 1.25 mM/kg, sc for 5 days by histopathological analysis; format: organism-based; details: in vivo, 1250 µM; procedure, shortened: as §4

Question: `O=C1CCC(N2C(=O)c3ccccc3C2=O)C(=O)N1` (racemic) [THALIDOMIDE] was tested. Which Activity did it give?
Answer: Its Activity is “Active”.

test system: Ehrlich; assay: Cytotoxicity against mouse Ehrlich ascites carcinoma cells assessed as viable cells at 20 uL after 24 hrs by trypan blue exclusion assay; format: functional; details: not given; procedure, shortened: as §3

Question: `O=C1CCC(N2C(=O)c3ccccc3C2=O)C(=O)N1CSC(=S)NCc1ccccc1` (centres undefined) was tested. Which Activity did it give?
Answer: Its Activity is 59%.

Question: `CCCNC(=S)SCN1C(=O)CCC(N2C(=O)c3ccccc3C2=O)C1=O` (centres undefined) was tested. Which Activity did it give?
Answer: The Activity was 75.5%.

Question: For `O=C1CCC(N2C(=O)c3ccccc3C2=O)C(=O)N1CSC(=S)N1CCCCC1` (centres undefined), which Activity is on record?
Answer: The Activity was 80.4%.

Question: How did the Activity turn out when `O=C1CCC(N2C(=O)c3ccccc3C2=O)C(=O)N1` (racemic) [THALIDOMIDE] was run?
Answer: Its Activity is 20.5%.

test system: Ehrlich; assay: Cytotoxicity against mouse Ehrlich ascites carcinoma cells assessed as cell death at 10 uL after 24 hrs by trypan blue exclusion assay; details: not given

Question: Which Activity does the source give for `O=C1CCC(N2C(=O)c3ccccc3C2=O)C(=O)N1CSC(=S)NCc1ccccc1` (centres undefined) here?
Answer: Its Activity is 56.7%.

Question: `CCCNC(=S)SCN1C(=O)CCC(N2C(=O)c3ccccc3C2=O)C1=O` (centres undefined) was tested. Which Activity did it give?
Answer: Its Activity is 10.6%.

Question: Which Activity does the source give for `O=C1CCC(N2C(=O)c3ccccc3C2=O)C(=O)N1CSC(=S)N1CCCCC1` (centres undefined) here?
Answer: Its Activity is 10.3%.

Question: `O=C1CCC(N2C(=O)c3ccccc3C2=O)C(=O)N1` (racemic) [THALIDOMIDE] was tested. Which Activity did it give?
Answer: The Activity was 20.5%.

test system: Ehrlich; assay: Antitumor activity against mouse Ehrlich ascites carcinoma cells implanted in Swiss albino mouse treated after 7 days post-tumor implantation at 1.25 mM/kg, sc for 5 days relative to control; format: functional; details: not given
Procedure, shortened: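 Female Swiss albino mice (n = 8 per group) received 0.2 mL EAC cells (2 × 10⁶ cells/mL) s.c. between the thighs of the lower limb. From day 7, compounds were given at 1.25 mM/kg s.c. daily for 5 consecutive days. […] control group received DMSO/H₂O. Mice were sacrificed and tumour volume change assessed on day 12 post-implantation.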

Question: How did the “inhibition (INH)” value turn out when `O=C1CCC(N2C(=O)c3ccccc3C2=O)C(=O)N1CSC(=S)N1CCCCC1` (centres undefined) was run?
Answer: The value was 95.9%.

Question: Which “inhibition (INH)” value does the source give for `O=C1CCC(N2C(=O)c3ccccc3C2=O)C(=O)N1` (racemic) [THALIDOMIDE] here?
Answer: The value was 80.6%.

test system: Mus musculus; assay: Increase in SOD activity per gram of tissue in mouse Ehrlich ascites carcinoma cells implanted in Swiss albino mouse treated after 7 days post-tumor implantation at 1.25 mM/kg, sc for 5 days; format: functional; details: not given; procedure, shortened: as §1

Question: With `O=C1CCC(N2C(=O)c3ccccc3C2=O)C(=O)N1CSC(=S)N1CCCCC1` (centres undefined) as the molecule, how does the Activity read?
Answer: Its Activity is 152.4 U.

Question: `O=C1CCC(N2C(=O)c3ccccc3C2=O)C(=O)N1` (racemic) [THALIDOMIDE] was tested. Which Activity did it give?
Answer: Its Activity is 108.4 U.

test system: Mus musculus; assay: Toxicity in Swiss albino mouse bearing mouse Ehrlich ascites carcinoma cells assessed as hepatocyte necrosis treated after 7 days post-tumor implantation at 1.25 mM/kg, sc for 5 days by histopathological analysis; format: organism-based; details: in vivo, 1250 µM; procedure, shortened: as §4

Question: `O=C1CCC(N2C(=O)c3ccccc3C2=O)C(=O)N1CSC(=S)N1CCCCC1` (centres undefined) was tested. Which Activity did it give?
Answer: Its Activity is “Non-toxic”.

test system: Ehrlich; assay: Antitumor activity against mouse Ehrlich ascites carcinoma cells implanted in Swiss albino mouse assessed as tumor apoptotic index treated after 7 days post-tumor implantation at 1.25 mM/kg, sc for 5 days by histopathological analysis; format: functional; details: not given
Procedure, shortened: (§5)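 H&E-stained 5 µm paraffin sections of solid tumour. Mitotic cells counted in 10 random fields (at least 1000 tumour cells) at 400×. Apoptotic bodies counted in 10 random fields at the same magnification. MI and AI given as percentage of total intact tumour cells.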

Question: `O=C1CCC(N2C(=O)c3ccccc3C2=O)C(=O)N1CSC(=S)N1CCCCC1` (centres undefined) was tested. Which Activity did it give?
Answer: Its Activity is 0.002.

Question: How did the Activity turn out when `O=C1CCC(N2C(=O)c3ccccc3C2=O)C(=O)N1` (racemic) [THALIDOMIDE] was run?
Answer: Its Activity is 0.003.

test system: Ehrlich; assay: Antiangiogenic activity against mouse Ehrlich ascites carcinoma cells implanted in Swiss albino mouse assessed as inhibition of VEGF expression treated after 7 days post-tumor implantation at 1.25 mM/kg, sc for 5 days by immunohistochemical analysis; format: functional; design: scale not given: the % may be the effect or the level left; details: not given; procedure, shortened: as §2

Question: `O=C1CCC(N2C(=O)c3ccccc3C2=O)C(=O)N1` (racemic) [THALIDOMIDE] was tested. Which Activity did it give?
Answer: The Activity was 8%.

test system: Ehrlich; assay: Antitumor activity against mouse Ehrlich ascites carcinoma cells implanted in Swiss albino mouse assessed as tumor mitotic index treated after 7 days post-tumor implantation at 1.25 mM/kg, sc for 5 days by histopathological analysis; format: functional; details: not given; procedure, shortened: as §5

Question: How did the Activity turn out when `O=C1CCC(N2C(=O)c3ccccc3C2=O)C(=O)N1CSC(=S)N1CCCCC1` (centres undefined) was run?
Answer: The Activity was 0.004.

Question: With `O=C1CCC(N2C(=O)c3ccccc3C2=O)C(=O)N1` (racemic) [THALIDOMIDE] as the molecule, how does the Activity read?
Answer: The Activity was 0.006.

test system: Ehrlich; assay: Antitumor activity against mouse Ehrlich ascites carcinoma cells implanted in Swiss albino mouse assessed as tumor necrosis treated after 7 days post-tumor implantation at 1.25 mM/kg, sc for 5 days by histopathological analysis relative to control; format: functional; details: not given
Procedure, shortened: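 Necrosis scored on H&E-stained 5 µm paraffin sections of excised solid tumour. Severity and percentage necrosis were graded, and an H score was calculated.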

Question: With `O=C1CCC(N2C(=O)c3ccccc3C2=O)C(=O)N1CSC(=S)N1CCCCC1` (centres undefined) as the molecule, how does the Activity read?
Answer: The Activity was 50%.

Question: For `O=C1CCC(N2C(=O)c3ccccc3C2=O)C(=O)N1` (racemic) [THALIDOMIDE], which Activity is on record?
Answer: Its Activity is 44%.

test system: Ehrlich; assay: Antiproliferative activity against mouse Ehrlich ascites carcinoma cells implanted in Swiss albino mouse assessed as inhibition of Ki67 protein expression treated after 7 days post-tumor implantation at 1.25 mM/kg, sc for 5 days by immunohistochemical analysis; format: functional; design: scale not given: the % may be the effect or the level left; details: not given; procedure, shortened: as §2

Question: `O=C1CCC(N2C(=O)c3ccccc3C2=O)C(=O)N1` (racemic) [THALIDOMIDE] was tested. Which Activity did it give?
Answer: The Activity was 7.4%.

Source: ChEMBL document CHEMBL1151683, “Design, synthesis and antitumor evaluation of novel thalidomide dithiocarbamate and dithioate analogs against Ehrlich ascites carcinoma-induced solid tumor in Swiss albino mice” (Bioorg Med Chem, 2008)
